PMC3322254 (Biochemical Pharmacology, 2012)

How the values were obtained:
A2AAR = A2AAR (Homo sapiens, UniProt P29274); experiment: FCM binding of MRS5449 to HEK cells expressing the A2AAR
Method in brief: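 Stably transfected lines grew in DMEM/F12 (1:1) with 10% FBS, 2 mM L-glutamine and penicillin/streptomycin: A1AR CHO cells under 500 μg/ml hygromycin B, A2AAR HEK293 cells under 800 μg/ml G418. Cells were seeded about 400,000/well and grown 24 h at 37 °C, 5% CO2. At about 80% confluency the medium was refreshed and the fluorescent tracer added. Cells were then washed, detached with 0.2% EDTA and read by flow cytometry (488 nm excitation), with autofluorescence subtracted.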

hA3AR [1] = target: T1, hA3AR (Homo sapiens, UniProt P0DMS8); experiment: Fluorescent ligand binding
T1 sequence (P0DMS8 1-318): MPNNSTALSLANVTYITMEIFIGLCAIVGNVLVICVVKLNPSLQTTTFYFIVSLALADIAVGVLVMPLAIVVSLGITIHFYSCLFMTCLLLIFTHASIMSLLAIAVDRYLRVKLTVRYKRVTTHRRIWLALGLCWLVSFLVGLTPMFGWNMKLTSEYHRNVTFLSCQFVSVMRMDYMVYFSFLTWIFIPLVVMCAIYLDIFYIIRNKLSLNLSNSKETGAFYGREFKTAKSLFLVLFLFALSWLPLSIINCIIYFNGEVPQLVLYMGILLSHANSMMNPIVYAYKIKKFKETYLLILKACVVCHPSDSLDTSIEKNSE
Method in brief: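 hA3AR-CHO cells were incubated in medium at 37 °C, 5% CO2. Preliminary screen: 1 h with conjugates at 1.5–20 μM or tracer at 10 nM. Saturation: tracer 2.5–250 nM for 1 h. Kinetics: 10 nM tracer, read from 5 min to 3 h, with dissociation started at 90 min by 10 μM non-fluorescent A3AR antagonist. Cells were EDTA-detached and read by flow cytometry; MFI was corrected for autofluorescence and converted to MESF using bead calibration.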

hA3AR [2] = target: T1, hA3AR; experiment: Radioligand membrane binding assay with [125I]I-AB-MECA
Method in brief: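 Membranes came from CHO (hA1, hA3) or HEK293 (hA2A) cells, homogenized in 50 mM Tris-HCl pH 7.5 with 10 mM MgCl2, pelleted at 20,000 × g and stored at −80 °C with 3 units/ml adenosine deaminase. Protein was measured by Bradford. […] Ki values were obtained at each subtype.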

Chain of A2AAR (P29274 whole entry): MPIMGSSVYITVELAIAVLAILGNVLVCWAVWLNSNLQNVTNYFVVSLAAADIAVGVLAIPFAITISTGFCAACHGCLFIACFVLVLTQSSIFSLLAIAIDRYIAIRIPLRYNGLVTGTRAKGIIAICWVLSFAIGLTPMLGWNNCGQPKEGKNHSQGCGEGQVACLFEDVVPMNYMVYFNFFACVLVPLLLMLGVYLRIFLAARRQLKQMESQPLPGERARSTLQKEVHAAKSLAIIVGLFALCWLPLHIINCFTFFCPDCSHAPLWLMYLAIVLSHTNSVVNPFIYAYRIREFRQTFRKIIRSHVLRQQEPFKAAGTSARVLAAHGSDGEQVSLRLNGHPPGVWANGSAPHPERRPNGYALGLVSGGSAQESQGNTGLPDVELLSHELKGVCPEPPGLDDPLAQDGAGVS

## N=c1ccc2c(-c3ccc(C(=O)NCCCCCCn4cc(CCCC(=O)Nc5nc6ccc(Cl)cc6c6nc(-c7ccco7)nn56)nn4)cc3C(=O)O)c3ccc(N)c(S(=O)(=O)O)c3oc-2c1S(=O)(=O)O [Compound 9, 2-(6-Amino-3-iminio-4,5-disulfonato-3H-xanthen-9-yl)-5-((6-(4-(4-((9-chloro-2-(furan-2-yl)-[1,2,4]triazolo[1,5-c]quinazolin-5-yl)amino)-4-oxobutyl)-1H-1,2,3-triazol-1-yl)hexyl)carbamoyl)benzoate]
A2AAR
  binding compared with the binding to the A3AR (expressed as 100%): 0.5%
hA3AR [1]; 10 nM MRS5449, in presence of 10 μM MRS1220 or 10 μM Cl-IB-MECA or in control CHO cells
  Nonspecific binding, % of total binding: less than 1%
hA3AR [1]; preliminary FCM, 1 h, 37 °C, 1.5-20 μM for 1-6, 10 nM MRS5449
  fluorescence emission (MFI) of cell-bound ligand: sufficiently high MFI
hA3AR [2]; read-out: A3 Ki, CHO cells stably expressing hA3AR, agonist radioligand [125I]I-AB-MECA
  Ki: 6.4 ± 2.5 nM
hA3AR [2]; versus hA1 and hA2AARs, from radioligand Ki values
  selectivity for the A3AR: over 10 fold
